Rows were chosen to be rich in hits. Some 1.8% of all compounds tested hit in one or more screens of this group.
TAG inh – inhibitors of triacylglycerol accumulation, primary screen, cell-based, uHTS, fluorescence, H9c2 | AID 651582, 2012 | actives 0.66% (n = 230,000) | inhibition, % at 12.5 µM | H9c2 cells, Nile Red lipid (TAG) fluorescence; cells loaded with 200 µM oleic acid;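 active = pattern-corrected inhibition of lipid staining of at least 50% with the nuclear-stain viability signal not falling by more than 50%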;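 note: 0% = DMSO wells and 100% = triacsin C control wells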
697 NFkB inh – inhibitors of PMA/ionomycin-induced NF-kB reporter, 697 cells, primary screen, B-cell NF-kB inhibitor project, cell-based, luminescence, uHTS; 697 B-cell NF-kB luciferase reporter, 16 h; inhibition, % at 4 µM; actives 0.33% (n = 330,000); in the data active = inhibition above about 35%
Gli-Sufu antag – Gli-Sufu pathway antagonists, primary screen, luciferase luminescence, Sufu-KO-LIGHT cells, uHTS. inhibition, % at 5 µM. AID 588413, 2011. Sufu-KO-LIGHT fibroblasts, Gli luciferase reporter luminescence. actives 0.74% (n = 340,000);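 active = inhibition above about 55%, limit read from the data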;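 note: 0% = DMSO-treated cells and 100% = wells with medium but no cells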
iPSC survival up – enhancers of single-cell hiPSC survival, primary screen, ATPlite luminescence | 100% = ROCK inhibitor wells, 0% = DMSO | survival enhancement, % at 20 µM | actives 0.044% (n = 360,000); in the data active = survival enhancement above about 18%;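 note: cells exposed to compounds for 16 hours before the ATP read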
Lipid droplet – inhibitors of hepatocyte lipid droplet formation, primary screen, imaging, high-throughput imaging, BODIPY stain. AML12 mouse hepatocytes, oleate lipid droplets. inhibition, % at 6.5 µM. actives 0.4% (n = 240,000). AID 1656, 2009;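 active = lipid droplet intensity inhibited by at least 50%, with more than 500 cells counted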
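Assay system: AML12 mouse liver cells | Compound: 6.5 µM single-point dosing | Schedule: Overnight exposure | Technique: Fluorescence imaging, 20x objective, two fields per well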
Jurkat NFkB inh – inhibitors of induced NF-kB luciferase reporter, primary screen, TCR NF-kB activation inhibitor project, cell-based, luminescence, uHTS | AID 435003, 2010 | inhibition, % at 4 µM | actives 0.53% (n = 330,000) | Jurkat, PMA/ionomycin-induced NF-kB luciferase reporter; in the data active = inhibition above about 50%
Jurkat NFkB conf – PMA/ionomycin-induced NF-kB reporter inhibitors, Jurkat retest, confirmation, T-cell NF-kB inhibitor project, cell-based, luminescence, single concentration | shares compounds with Jurkat NFkB inh | Jurkat NF-kB luciferase, 16 h | inhibition, % at 4 µM | actives 27% (n = 2,700) | AID 435020, 2010;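 active = inhibition reaching about 45% at 4 µM in either replicate, limit read from the data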;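 note: plate controls were PMA/ionomycin stimulated DMSO wells for no effect and unstimulated DMSO wells for full effect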
Active calls of the source: *; . = not tested or not shown.

SMILES	TAG inh	697 NFkB inh	Gli-Sufu antag	iPSC survival up	Lipid droplet	Jurkat NFkB inh	Jurkat NFkB conf
CC(C)Cn1c(SCC(=O)Nc2cccnc2Cl)nnc1-c1ccco1	-2	19	-19	1	.	8	.
CCCCn1c(N)c(N(CCOC)C(=O)CN2c3ccccc3CC2C)c(=O)[nH]c1=O (stereo unspecified)	-8	10	-6	3	14	7	.
CCc1cccc(NC(=O)CSc2nnc(Cc3ccc(OC)cc3)c(=O)[nH]2)c1	-5	-10	-5	0	.	3	.
C[C@@H]1CN([C@H](C)CO)S(=O)(=O)c2ccc(Br)cc2O[C@H]1CN(C)C(=O)C1CC1	-19	.	.	-1	.	.	.
Cc1ccc(C(=O)Nc2ccc3c(c2)nc2n3CCSC2)cc1	.	-111	-112	-2	.	-171	-71
CCOC(=O)c1[nH]c(C)c(/C(O)=C2\C(=O)C(=O)N(CCCN3CCOCC3)C2c2cccs2)c1C (stereo unspecified)	5	-25	-4	0	-6	55*	12
O=C(NC(=S)Nc1ccc2c(c1)OCCO2)c1ccccc1	.	-235	-87	-3	.	-210	-99
O=C(Nc1ccc(S(=O)(=O)Nc2cnc3ccccc3n2)cc1)c1ccccc1Br	.	4	2	0	5	-6	.
CCOC(=O)C1CCN(C(=O)CSc2cc(=O)n(CC)c3ccccc23)CC1	.	16	13	9	-16	-13	.
O=C(Cn1cnc2ccc(Cl)cc2c1=O)NC1CCS(=O)(=O)C1 (stereo unspecified)	7	3	-9	0	.	-4	.
COCCNC(=O)C1CCCN(Cc2ccc(C)cc2)CC1 (stereo unspecified)	1	.	.	2	.	.	.
CC(C)(C)c1ccc(NC(=O)c2ccccc2)c([N+](=O)[O-])c1	.	-192	-100	-2	-14	-163	-97
COc1ccc([N+](=O)[O-])cc1Nc1c2ccccc2nc2ccccc12	47	-37	40	-1	-129	59*	41
CC(C)NC(=O)NC(=O)COc1ccc(Br)cc1Br	1	-206	-99	1	-15	-205	-94
NS(=O)(=O)c1ccc2nc(NC(=O)Nc3ccccc3F)sc2c1	.	-224	-97	-1	-45	-164	-112
Cc1ccccc1OCC(O)CNC1CCC(NCC(O)COc2ccccc2C)CC1 (stereo unspecified)	.	26	26	-1	-62	97*	35
O=C(CCl)Nc1ccc(S(=O)(=O)NC2=NCCCCC2)cc1	43	24	6	-3	.	15	.
CCn1c(/C=C/c2c[nH]c3ccccc23)nc2ccccc2c1=O	-5	-232	-40	1	-8	-266	-37
CCN(CC)C(=O)C1CCCN(C(=O)CCn2nnnc2CN2CCOCC2)C1 (stereo unspecified)	-1	13	0	0	-10	-13	.
O=S(=O)(c1ccc(Cl)cc1)N1CCC(N2CCOCC2)CC1	-1	8	4	3	11	15	.
CCSc1nnc2n(-c3ccc(OC)cc3)c(=O)c3c4c(sc3n12)CCCC4	.	15	-1	-2	4	29	.
COc1cc2c(C(=O)N3CCN(c4cccc(Cl)c4)CC3)cn(C)c(=O)c2cc1OC	22	-32	-28	0	-1	37	.
CCOc1ccccc1N1CC(O)=C(c2nc3ccccc3s2)C1=N	.	-11	9	0	2	59*	47
Cc1ccc(F)cc1C(=O)N1CCOCC1c1cc(C(=O)Nc2ccccc2)no1 (stereo unspecified)	5	.	.	-1	.	.	.
NS(=O)(=O)c1ccc(CCNC(=O)C(=O)C2C(=O)Nc3ccccc32)cc1 (stereo unspecified)	-10	4	-5	0	0	1	.
CCOC(=O)c1cn(Cc2cccc(Cl)c2)c2cc(C)nn2c1=O	-4	-1	3	0	-4	-10	.
CCN(CC)S(=O)(=O)c1ccc(N/N=C/c2cc(OC)ccc2O)nc1	.	-57	47	-3	.	52*	-3
O=C(NCc1cc(Cl)cc(Cl)c1)c1ccc2nc(COCCO)[nH]c2c1	12	.	.	0	.	.	.
Cc1[nH]c(=O)c(S(=O)(=O)c2ccccc2)c(C)c1Cl	.	8	0	0	4	-13	.
